High-throughput results (PubChem BioAssay)
The list is not random: actives were taken first. Their share in the collection is about 2.3%.
CHT block – human CHT choline transport inhibition | Q9GZV3 | CHT-expressing cells, membrane potential dye, choline response; active compounds read low | B-score at 10 µM | hit rate 0.86% among 310,000 | AID 488975;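 active = B-score over 3 SD under the library average, and starting fluorescence ratio not unusually high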;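 also: choline stimulus applied at its EC90 after an EC20 pre-addition; B-score computed on integrated fluorescence ratio after choline addition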
Target sequence (Q9GZV3 whole entry, looked up): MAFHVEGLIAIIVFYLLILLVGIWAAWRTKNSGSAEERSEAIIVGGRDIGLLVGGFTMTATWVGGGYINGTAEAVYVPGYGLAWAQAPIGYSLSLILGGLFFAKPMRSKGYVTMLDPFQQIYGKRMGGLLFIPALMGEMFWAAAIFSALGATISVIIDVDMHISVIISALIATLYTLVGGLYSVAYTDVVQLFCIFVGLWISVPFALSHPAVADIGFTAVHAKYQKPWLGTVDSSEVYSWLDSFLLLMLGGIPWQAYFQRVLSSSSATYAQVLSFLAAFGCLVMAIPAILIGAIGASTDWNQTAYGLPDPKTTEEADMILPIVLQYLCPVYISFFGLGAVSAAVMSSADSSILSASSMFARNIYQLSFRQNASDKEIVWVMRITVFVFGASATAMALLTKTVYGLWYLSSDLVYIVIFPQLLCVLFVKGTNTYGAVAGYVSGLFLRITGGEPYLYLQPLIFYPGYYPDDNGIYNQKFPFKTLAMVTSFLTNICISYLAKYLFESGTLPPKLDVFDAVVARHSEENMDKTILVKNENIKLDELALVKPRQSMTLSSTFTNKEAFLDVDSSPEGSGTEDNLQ
CHT PAM – allosteric activators of human choline transporter CHT. B-score at 10 µM. hit rate 0.49% among 310,000. Q9GZV3. CHT-expressing cells, membrane potential dye, choline EC20; active compounds read high; LV-AA mutant CHT in HEK293 cells;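 active = initial fluorescence not abnormally high and integrated response B-score, plate-corrected, over 3 SD above library mean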
NR2E3 ag-1 – human photoreceptor-specific nuclear receptor agonism | CHO-S Gal4-NCOR/VP16-NR2E3 two-hybrid, luciferase | inhibition of corepressor binding, % at 3.98 µM | hit rate 0.35% among 360,000 | AID 602229;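 active = inhibition above the mean of all tested compounds plus 3 SD, cut at about 70% in these data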;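 also: 0% = DMSO with NR2E3 transfected cells and 100% = cells lacking NR2E3 construct; higher means lower luciferase signal from less NR2E3 corepressor binding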
NR2F2 inh – blocks human COUP-TFII nuclear receptor; inhibition, % at 8.6 µM; P24468; hit rate 0.7% among 370,000; HEK293T NGFI-A luciferase reporter, luminescence;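 active = inhibition above a per-plate cutoff, mean inhibition of test wells between control levels plus 3 SD, cut at about 38% in these data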;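 also: cells cotransfected with COUP-TFII expression vector driving the NGFI-A reporter; 0% = median of COUP-TF2 test wells and 100% = reporter-only cells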
NR2E3 ag-2 – activates human photoreceptor nuclear receptor NR2E3; inhibition of corepressor binding, % at 4.78 µM; hit rate 0.12% among 320,000; Q9Y5X4; AID 2300; GST-NR2E3/biotin-RetCOR TR-FRET, 1536-well;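 active = percent inhibition above the cutoff of mean plus 3 SD of all tested compounds, set per screening campaign, cut at about 20% in these data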;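 also: 0% = DMSO wells and 100% = biotin wells as full block of FRET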
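Test system: GST-NR2E3 and biotin-RetCOR proteins | Quantity: 1.35 nM GST-tagged NR2E3 final | Medium: Tris pH 7.5 | Also added: 7 nM biotin-RetCOR | Dosing: Compound at 4.8 µM, single dose | Timing: 5 h at 4 °C | Detection: Time-resolved FRET | Read-out basis: Percent inhibition | Benchmarks: Biotin wells as high control, 0.6% DMSO wells as low control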
GalR3 antag – human GalR3 antagonism; AID 651719; HEK293 GalR3-CNG cAMP membrane potential fluorescence; galR3 body fused to GalR1 C-terminus; hit rate 0.44% among 360,000; O60755; inhibition, % at 3 µM;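 active = inhibition above the screen-wide average plus 3 SD, cut at about 13% in these data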;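 also: forskolin and galanin both at EC90 stimulate the cells; cAMP rise reported by CNG channel membrane potential dye signal; 0% = forskolin plus galanin with DMSO and 100% = forskolin alone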
CHT block conf – confirmation of human choline transporter CHT inhibitors; shares compounds with CHT block; CHT-expressing cells, choline membrane potential dye; LV-to-AA substituted CHT, HEK293 cells; hit rate 70% among 2,400; CHT activity remaining % of control (active compounds read low), % at 10 µM;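 active = choline transporter activity left, mean of duplicates at 10 µM, below buffer-only control mean minus 3 SD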;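 also: depolarization triggered by choline at its EC90 following an EC20 pre-addition; 0% = hemicholinium-3 full block and 100% = buffer-only control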
HEK293 CHT ctr – activity in parental HEK293 cells lacking CHT. hit rate 4% among 2,400. shares compounds with CHT block. AID 493222. membrane potential ratio readout (active if shifted either direction beyond buffer ±3SD; no single direction) at 10 µM. membrane potential dye, choline response; active = decrease or increase beyond buffer ±3SD;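 also: parental cells lack the transporter so any hit is non-specific; ratio is peak minus trough fluorescence over baseline after EC90 choline challenge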
Active calls of the source: *; i = inactive; nt = not tested or not shown; ! = a repeat was not active.

SMILES	CHT block	CHT PAM	NR2E3 ag-1	NR2F2 inh	NR2E3 ag-2	GalR3 antag	CHT block conf	HEK293 CHT ctr
CCOc1cc(/C=C/c2cccc[n+]2C)ccc1OCC(=O)Nc1ccc(C)cc1	i	i	-8	17	2	-8	nt	nt
CC(C)(C)N(Cc1cn(Cc2ccccc2)nn1)S(=O)(=O)c1ccc(N2CCCC2)cc1Br	nt	nt	nt	0	nt	nt	nt	nt
O=C(c1ccccc1Br)N1CCCC(c2nc(-c3cccs3)no2)C1 (stereo not given)	-6.3*	i	-61	11	1	-2	i	i
CN(C)S(=O)(=O)c1cccc(NC(=O)c2ccc(N3CCCC3=O)cc2)c1	nt	nt	18	-1	nt	-4	nt	nt
COC(=O)C1CN(Cc2cn(Cc3ccc(Cl)cc3)nn2)CCS(=O)(=O)N1Cc1ccccc1 (stereo not given)	nt	nt	nt	3	nt	nt	nt	nt
CCCCCSc1nncc(=O)[nH]1	i	i	-17	-2	1	-4	nt	nt
CCOc1cc(/C=N/Nc2ncnc(Cl)c2N)ccc1O	i	i	-54	4	-7	0	nt	nt
CC(C)C[C@H]1COc2cc(Br)ccc2S(=O)(=O)N1Cc1cn(CCC2OCCCO2)nn1	nt	nt	nt	-19	nt	nt	nt	nt
CC1=NOC(=O)/C1=C/c1ccc(O)c(Cl)c1	-8.6*	i	-3	-8	-3	-4	27%*	i
c1ccc(C2CNCCc3ccccc32)cc1 (stereo not given)	i	i	-44	-11	-5	-12	nt	nt
CC1CCN(C(=O)CCCOc2cc(=O)n(C)c3ccccc23)CC1	-5.9*	i	-28	-57	2	-3	69%*	i
O=C(OC1CC2CCC(C1)[N+]21CCCC1)C(O)(c1ccccc1)c1ccccc1 (stereo not given)	nt	nt	nt	-15	nt	nt	nt	nt
N#Cc1c(NC(=O)CSc2ccccn2)oc(-c2ccccc2)c1-c1ccccc1	i	i	-44	4	1	6	nt	nt
CC(C)n1nnnc1C1(C)CCCCC(=O)N1Cc1cccc(C(F)(F)F)c1 (stereo not given)	nt	nt	nt	-7	nt	nt	nt	nt
O=C(c1cccs1)N1CCCC1	i	i	-10	5	-2	-2	nt	nt
CCOC(=O)c1c(C)n(C)c2ccc(O)c(CN3CCN(C)CC3)c12	i	i	6	-7	-1	-4	nt	nt
O=c1c2[nH]c3ccccc3c2ncn1CCC1=CCCCC1	i	i	-38	-8	-2	-3	nt	nt
COc1ccc(-c2csc3nc(C)n(-n4cccc4)c(=O)c23)cc1OC	i	i	5	3	5	3	nt	nt
O=C(C[n+]1cccc2ccccc21)c1ccc(Cl)cc1	-8*	i	-37	2	0	-10	37%*	i
Cn1cccc1C(=O)N1CCN(S(=O)(=O)c2ccc(F)cc2)CC1	nt	nt	nt	-24	nt	nt	nt	nt
Cc1ccccc1Nc1nc(N)nc(COC(=O)C(NC(=O)c2ccco2)C(C)C)n1 (stereo not given)	-6.2*	i	-10	2	3	2	i	i
c1ccc(CCCCN2C(Nc3ccccc3)=NC[C@@H]2Cc2ccccc2)cc1	-7.5*	i	-8	-9	2	-5	32%*	i
COc1ccc(OC)c(/C=C2\SC(=S)N(NS(=O)(=O)c3ccccc3)C2=O)c1	-6.3*	i	-21	16	0	-8	57%*	i
COc1cccc(NC(=S)N(Cc2ccc(C(=O)O)cc2)Cc2ccc(OC)c(OC)c2)c1	-6.4*	i	3	-11	3	-4	51%*	i
Cc1ccc(S(=O)(=O)Oc2ccc(/C=C3/C(=N)N4C(=NC3=O)SN=C4S(C)(=O)=O)cc2)cc1	-6.1*	i	-16	2	7	-3	48%*	i
SMILES	CHT block	CHT PAM	NR2E3 ag-1	NR2F2 inh	NR2E3 ag-2	GalR3 antag	CHT block conf	HEK293 CHT ctr
CCC(C(=O)Nc1cc(C)cc(C)n1)c1ccccc1 (stereo not given)	i	i	19	6	-1	-6	nt	nt
CN1CCN(S(=O)(=O)c2ccc3c(c2)OCCO3)CC1	i	i	6	2	2	-4	nt	nt
CN[C@H]1CC[C@@H](c2ccc(Cl)c(Cl)c2)c2ccccc21	-6.8*!	i	-11	1	-2	-3	i	i
O=C(NN1C(=O)/C(=C/c2cccs2)SC1=S)c1ccncc1	-10*	i	-26	4	-4	1	7.4%*	i
CC1(C)CC2CC(C)(CN2c2ncnc3ccccc23)C1 (stereo not given)	-5.1*	i	26	35	2	-6	48%*	i
CCn1c(SCc2nc(-c3ccc(OC)c(OC)c3)no2)nnc1-c1cccs1	-8.6*	i	-20	7	1	-11	42%*	i
O=C(NN1C(=O)/C(=C/c2cccc(O)c2)SC1=S)c1ccccc1O	-5.2*	i	-11	-11	2	2	68%*	i
CC(C)(C)NCc1cccn1-c1sc2c(c1C#N)CCCC2	-6.3*	i	3	10	3	-3	20%*	-17*
COC(=O)c1cccc(OCC(C)CN2CCC(C(O)(c3ccccc3)c3ccccc3)CC2)c1 (stereo not given)	nt	nt	nt	3	nt	nt	nt	nt
Fc1ccccc1CNC(=S)NC1CCCCC1	i	i	2	-14	nt	-3	nt	nt
CCN1CCCCC(NC(=O)c2ccccc2)C1=O (stereo not given)	nt	nt	nt	-10	nt	nt	nt	nt
Cc1nc(-c2ccccc2)cc(N2CCCC2)n1	i	i	-10	8	2	-5	nt	nt
O=C(c1cn(-c2ccccc2)nc1-c1ccc(Cl)cc1)N1CCOCC1	-5.6*	i	-4	-2	0	-6	59%*	i
CCCCc1ccc(NC(=S)NCC2CCCO2)cc1 (stereo not given)	-11*	i	-8	-14	5	-7	49%*	i
CN(CCC#N)C(=O)CC(Cc1ccccc1)C1CCOC(C)(C)C1 (stereo not given)	-6*	i	-28	15	2	-2	i	i
O=C(CSc1ccccc1)NC1CCCCN(Cc2cccc(Cl)c2)C1=O (stereo not given)	nt	nt	nt	13	nt	nt	nt	nt
COc1cc(/C=C2/C(=N)N3C(=NC2=O)SN=C3S(C)(=O)=O)ccc1OS(=O)(=O)c1ccc(C)cc1	i	i	-21	22	1	-2	nt	nt
Cn1c(-c2sccc2OCc2ccc(Cl)cc2Cl)n[nH]c1=S	-5.6*	i	2	14	1	-3	i	i
